One block for each molecule: values may come before it.
Columns and labels:
[1] = Stability in Dutch-belted rabbit eye assessed as hydrolysis rate; format: ADME, tissue-based, Oryctolagus cuniculus
In short: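 Two Dutch-Belted rabbit eyeballs were homogenized in 1× RIPA buffer. Prodrug (from 1 mg/mL DMSO stock) was added to a final 5 µg/mL and kept at 37 °C, sampled at 0, 0.25, 1, 2 and 6 h. Controls were prodrug in RIPA buffer for 120 min at 37 °C. Supernatants were analyzed by LC/MS/MS for prodrug and released parent phenol.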

[2] = Stability at 120 degC after 1 hr; format: physicochemical; details: for remaining at 1 h: read-out: Stability
In short: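 Prodrugs at 0.5% in 0.5% HPMC/5% dextrose, pH 6.7, in closed vials, autoclaved at 120 °C for 1 h. After cooling, percent remaining was assessed by reverse-phase HPLC with diode-array and ELSD detection.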

[3] = biological target: Vascular endothelial growth factor receptor 2 (Homo sapiens, UniProt P35968); experiment: Inhibition of VEGFR2
[4] = biological target: Proto-oncogene tyrosine-protein kinase Src (Homo sapiens, UniProt P12931); experiment: Inhibition of Src
[5] = Tmax in C57BL/6 mouse cornea at 137 nM instilled per eye; format: ADME, organism-based; details: topical or ocular, 137 nM per eye
In short: (§1)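 One 10 µL topical drop per eye (70 µg, 137 nmol; 0.7% w/v in 27% w/v PL90G aqueous formulation) to 20 male C57BL/6 mice. Composite sampling, N = 4 per time point at 0.5, 1, 3, 7 and 24 h. Cornea, retina and choroid/sclera eye cup were dissected and plasma taken at euthanasia. LC/MS/MS quantitation; Tmax and Cmax from measured levels; AUC by linear trapezoidal rule on mean data.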

Mus musculus [6] = experiment: Inhibition of FAK-Y861 phosphorylation in mouse at 5 mg/kg
[7] = Cmax in C57BL/6 mouse choroid/sclera at 137 nM instilled per eye; format: ADME, organism-based; parameters: dose 137 nM, route ophthalmic; details: topical or ocular, 137 nM per eye; in short: as §1
[8] = AUC (0 to 24 hrs) in C57BL/6 mouse choroid/sclera at 137 nM instilled per eye; format: ADME, organism-based; parameters: time < 24 hr, dose 137 nM, route ophthalmic; details: topical or ocular, 137 nM per eye; in short: as §1
[9] = Cmax in C57BL/6 mouse cornea at 137 nM instilled per eye; format: ADME, organism-based; parameters: dose 137 nM, route ophthalmic; details: topical or ocular, 137 nM per eye; in short: as §1
[10] = Cmax in C57BL/6 mouse plasma at 137 nM instilled per eye; format: ADME, organism-based; parameters: dose 137 nM, route ophthalmic; details: topical or ocular, 137 nM per eye; in short: as §1
[11] = Antiproliferative activity against VEGF-stimulated human RMVEC cells after 48 hrs; format: functional, cell-based
In short: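 Human retinal microvascular endothelial cells (~1.5 × 10³/well) were made quiescent for ~48 h in growth-factor-free medium with 10% FBS. Cells were pretreated ~60 min with compound (5–0.00229 or 2–0.00195 µM) in medium with 10% FBS and 50 µg/mL heparin. VEGF 50 ng/mL was added for 48 h at 37 °C/5% CO₂. XTT read at 492/690 nm; IC50 by nonlinear regression.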

[12] = Tmax in C57BL/6 mouse choroid/sclera at 137 nM instilled per eye; format: ADME, organism-based; details: topical or ocular, 137 nM per eye; in short: as §1
[13] = AUC (0 to 24 hrs) in C57BL/6 mouse cornea at 137 nM instilled per eye; format: ADME, organism-based; parameters: dose 137 nM, time < 24 hr, route ophthalmic; details: topical or ocular, 137 nM per eye; in short: as §1
Mus musculus [14] = experiment: Reduction of VEGF-induced retinal leak in BALB/c mouse administered topically at 137 nM thrice a day; format: functional; parameters: scale not given: the % may be the effect or the level left
Mus musculus [15] = experiment: Reduction of VEGF-induced retinal leak in BALB/c mouse administered topically at 137 nM q.d; format: functional; parameters: scale not given: the % may be the effect or the level left
[16] = Half life in C57BL/6 mouse administered topically at 0.7% w/v thrice a day; format: ADME, organism-based; details: in vivo, topical or ocular
[17] = Tmax in C57BL/6 mouse plasma at 137 nM instilled per eye; format: ADME, organism-based; details: topical or ocular, 137 nM per eye; in short: as §1
[18] = Tmax in C57BL/6 mouse retina at 137 nM instilled per eye; format: ADME, organism-based; details: topical or ocular, 137 nM per eye; in short: as §1
[19] = biological target: Tyrosine-protein kinase Yes (Homo sapiens, UniProt P07947); experiment: Inhibition of YES
[20] = AUC (0 to 24 hrs) in C57BL/6 mouse retina at 137 nM instilled per eye; format: ADME, organism-based; parameters: time < 24 hr, dose 137 nM, route ophthalmic; details: topical or ocular, 137 nM per eye; in short: as §1
[21] = Cmax in C57BL/6 mouse retina at 137 nM instilled per eye; format: ADME, organism-based; parameters: dose 137 nM, route ophthalmic; details: topical or ocular, 137 nM per eye; in short: as §1

Vascular endothelial growth factor receptor 2, sequence (P35968 whole entry): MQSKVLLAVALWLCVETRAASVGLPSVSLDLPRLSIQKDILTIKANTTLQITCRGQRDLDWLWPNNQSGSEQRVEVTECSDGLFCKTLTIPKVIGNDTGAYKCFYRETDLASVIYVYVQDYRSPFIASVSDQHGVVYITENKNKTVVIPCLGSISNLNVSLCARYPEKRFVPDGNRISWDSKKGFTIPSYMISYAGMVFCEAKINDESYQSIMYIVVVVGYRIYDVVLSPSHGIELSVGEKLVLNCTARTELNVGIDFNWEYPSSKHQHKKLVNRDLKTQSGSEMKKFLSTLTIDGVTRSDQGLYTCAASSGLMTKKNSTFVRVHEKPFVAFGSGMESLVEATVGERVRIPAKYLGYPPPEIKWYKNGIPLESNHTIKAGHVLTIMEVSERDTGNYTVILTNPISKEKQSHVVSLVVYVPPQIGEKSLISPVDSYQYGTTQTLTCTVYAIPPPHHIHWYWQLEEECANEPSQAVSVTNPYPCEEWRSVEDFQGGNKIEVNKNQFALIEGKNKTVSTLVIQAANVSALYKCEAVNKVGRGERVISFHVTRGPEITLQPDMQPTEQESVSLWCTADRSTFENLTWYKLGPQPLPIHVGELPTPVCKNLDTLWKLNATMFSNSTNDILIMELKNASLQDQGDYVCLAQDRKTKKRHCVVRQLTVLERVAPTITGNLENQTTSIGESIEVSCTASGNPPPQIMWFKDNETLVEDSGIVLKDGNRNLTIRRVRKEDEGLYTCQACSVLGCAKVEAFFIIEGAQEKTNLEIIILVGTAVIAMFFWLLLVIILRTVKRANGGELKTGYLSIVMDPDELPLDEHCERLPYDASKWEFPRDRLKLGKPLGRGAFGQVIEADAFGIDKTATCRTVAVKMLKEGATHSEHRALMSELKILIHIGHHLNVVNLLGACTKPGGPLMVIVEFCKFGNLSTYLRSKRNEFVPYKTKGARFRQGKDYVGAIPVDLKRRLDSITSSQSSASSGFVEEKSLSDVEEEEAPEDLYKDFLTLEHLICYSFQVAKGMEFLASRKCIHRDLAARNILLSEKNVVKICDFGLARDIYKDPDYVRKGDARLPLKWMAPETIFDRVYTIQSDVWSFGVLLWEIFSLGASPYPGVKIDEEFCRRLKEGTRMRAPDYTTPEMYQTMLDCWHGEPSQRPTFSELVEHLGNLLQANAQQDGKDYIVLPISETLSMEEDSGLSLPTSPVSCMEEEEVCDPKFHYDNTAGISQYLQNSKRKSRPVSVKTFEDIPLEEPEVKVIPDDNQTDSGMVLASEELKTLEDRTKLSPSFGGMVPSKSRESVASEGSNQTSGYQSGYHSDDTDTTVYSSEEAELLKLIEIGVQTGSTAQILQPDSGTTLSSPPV
Proto-oncogene tyrosine-protein kinase Src, sequence (P12931 2-536 limits assumed): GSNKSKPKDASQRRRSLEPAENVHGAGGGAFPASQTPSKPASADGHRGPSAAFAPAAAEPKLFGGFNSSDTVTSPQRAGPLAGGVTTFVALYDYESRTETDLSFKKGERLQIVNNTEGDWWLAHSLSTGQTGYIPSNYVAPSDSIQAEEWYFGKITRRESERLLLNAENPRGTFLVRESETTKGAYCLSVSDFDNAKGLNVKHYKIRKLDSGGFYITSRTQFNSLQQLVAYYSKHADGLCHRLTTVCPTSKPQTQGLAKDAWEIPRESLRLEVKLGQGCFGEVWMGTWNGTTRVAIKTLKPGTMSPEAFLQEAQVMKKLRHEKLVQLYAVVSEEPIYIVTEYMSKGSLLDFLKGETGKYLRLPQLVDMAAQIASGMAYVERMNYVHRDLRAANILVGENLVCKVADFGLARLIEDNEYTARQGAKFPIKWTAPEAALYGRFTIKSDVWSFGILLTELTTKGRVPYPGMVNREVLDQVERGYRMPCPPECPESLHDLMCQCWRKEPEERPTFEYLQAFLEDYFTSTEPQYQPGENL
Tyrosine-protein kinase Yes, sequence (P07947 whole entry): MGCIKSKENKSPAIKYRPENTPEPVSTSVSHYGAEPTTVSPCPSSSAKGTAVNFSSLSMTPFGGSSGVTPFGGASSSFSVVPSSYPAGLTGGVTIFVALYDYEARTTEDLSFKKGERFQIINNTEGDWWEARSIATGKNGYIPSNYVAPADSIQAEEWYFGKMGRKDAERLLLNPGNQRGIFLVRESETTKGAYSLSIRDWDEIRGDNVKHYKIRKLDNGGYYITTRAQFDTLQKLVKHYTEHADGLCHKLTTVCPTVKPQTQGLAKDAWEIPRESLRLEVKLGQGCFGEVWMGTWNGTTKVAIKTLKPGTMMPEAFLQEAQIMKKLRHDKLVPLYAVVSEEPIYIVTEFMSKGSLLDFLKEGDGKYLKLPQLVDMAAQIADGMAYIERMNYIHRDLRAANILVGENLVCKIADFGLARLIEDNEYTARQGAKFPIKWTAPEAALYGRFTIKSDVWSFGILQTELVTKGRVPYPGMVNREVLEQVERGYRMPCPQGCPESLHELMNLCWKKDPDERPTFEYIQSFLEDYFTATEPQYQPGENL

Stability [1]: 1.7 ng/mL/h
remaining at 1 h [2]: > 90%
Structure (SMILES): Cc1cc(-c2cc(OC(=O)c3c(Cl)cccc3Cl)ccc2Cl)cc2nnc(Nc3ccc(OCCN4CCCC4)cc3)nc12

IC50 [3]: 1900 nM
Structure (SMILES): Cc1cc(-c2ccccc2Cl)cc2nnc(Nc3ccc(OCCN4CCCC4)cc3)nc12

IC50 [3]: 2.7 nM
IC50 [4]: 1.5 nM
Structure (SMILES): Cc1cc(-c2cc(O)ccc2Cl)cc2nnc(Nc3ccc(CCCN4CCCC4)cc3)nc12

IC50 [3]: 1.7 nM
Structure (SMILES): Cc1cc(-c2cc(O)ccc2Cl)cc2nnc(Nc3ccc(S(=O)(=O)C4CCNCC4)cc3)nc12

remaining at 1 h [2]: < 20%
Structure (SMILES): Cc1cc(-c2cc(OC(=O)CN)ccc2Cl)cc2nnc(Nc3ccc(OCCN4CCCC4)cc3)nc12

remaining at 1 h [2]: > 90%
Structure (SMILES): Cc1cc(-c2cc(OC(=O)c3ccc(CN4CCOCC4)cc3)ccc2Cl)cc2nnc(Nc3ccc(OCCN4CCCC4)cc3)nc12

IC50 [3]: 2.2 nM
Tmax at 0.137 µM [5]: 30 min
Cmax at 0.137 µM [7]: 23.4 µM
AUC(0-t) at 24 h, 0.137 µM [8]: 240 µg·h/mL
Cmax at 0.137 µM [9]: 64 µM
Cmax at 0.137 µM [10]: 0.002 µM
IC50 [4]: 1.8 nM
Tmax at 0.137 µM [12]: 30 min
AUC(0-t) at 24 h, 0.137 µM [13]: 560 µg·h/mL
Stability ([2]; 1 h): Stable
half-life [16]: 30 min
Tmax at 0.137 µM [17]: 360 min
Tmax at 0.137 µM [18]: 30 min
IC50 [19]: 0.3 nM
AUC(0-t) at 24 h, 0.137 µM [20]: 3.2 µg·h/mL
Cmax at 0.137 µM [21]: 3.6 µM
Structure (SMILES): Cc1cc(-c2cc(O)ccc2Cl)cc2nnc(Nc3ccc(OCCN4CCCC4)cc3)nc12
inhibition in vivo at 5 mg/kg (Mus musculus [6]): > 90%
IC50 [11]: 610 nM
Activity (Mus musculus [14]): 85%
Activity (Mus musculus [15]): 60%

IC50 [3]: 530 nM
Structure (SMILES): Cc1cc(-c2ccccc2)cc2nnc(Nc3ccc(OCCN4CCCC4)cc3)nc12

remaining at 1 h [2]: > 90%
Structure (SMILES): Cc1ccc(C(=O)Oc2ccc(Cl)c(-c3cc(C)c4nc(Nc5ccc(OCCN6CCCC6)cc5)nnc4c3)c2)cc1
